Experiments:
HL-60 = assay: In vitro antitumor activity against leukemia HL-60(TB) tumor cell lines; type: functional, cell-based, Homo sapiens; conditions: hl-60
CCRF-CEM = assay: In vitro antitumor activity against leukemia CCRF-CEM tumor cell lines; type: functional, cell-based, Homo sapiens; conditions: ccrf-cem
HCT-15 = assay: In vitro antitumor activity against colon HCT-15 tumor cell lines; type: functional, cell-based, Homo sapiens; conditions: hct-15
786-0 = assay: In vitro antitumor activity against renal 786-0 tumor cell lines; type: functional, cell-based, Homo sapiens
MCF7 = assay: In vitro antitumor activity against breast MCF-7 tumor cell lines; type: functional, cell-based, Homo sapiens; conditions: mcf7
COLO 205 = assay: In vitro antitumor activity against colon COLO 205 tumor cell lines; type: functional, cell-based, Homo sapiens; conditions: colo 205
UACC-62 = assay: In vitro antitumor activity against melanoma UACC-62 tumor cell lines; type: functional, cell-based, Homo sapiens; conditions: uacc-62
NCI-H522 = assay: In vitro antitumor activity against NSCL NCI-H522 tumor cell lines; type: functional, cell-based, Homo sapiens; conditions: nci-h522
Homo sapiens = species on record: Homo sapiens; assay: Concentration giving 500 zone units against H116 colon tumor cell lines; type: functional
Summary of the method: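 Disk diffusion soft agar colony formation assay on human H116 colon tumor cells. Each sample was applied to a disk as 15 µL, and activity was read as zone units. The value is the sample concentration that gave 500 zone units.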

MOLT-4 = assay: In vitro antitumor activity against leukemia MOLT-4 tumor cell lines; type: functional, cell-based, Homo sapiens; conditions: molt-4
A498 = assay: In vitro antitumor activity against renal A498 tumor cell lines; type: functional, cell-based, Homo sapiens; conditions: a498
RXF 393 = assay: In vitro antitumor activity against renal RXF 393 tumor cell lines; type: functional, cell-based, Homo sapiens; conditions: rxf 393
NCI-H226 = assay: In vitro antitumor activity against NSCL NCI-H226 tumor cell lines; type: functional, cell-based, Homo sapiens; conditions: nci-h226
HCT-116 = assay: In vitro antitumor activity against colon HCT116 tumor cell lines; type: functional, cell-based, Homo sapiens; conditions: hct-116
M14 = assay: In vitro antitumor activity against melanoma M14 tumor cell lines; type: functional, cell-based, Homo sapiens; conditions: m14
SK-MEL-2 = assay: In vitro antitumor activity against melanoma SK-MEL-2 tumor cell lines; type: functional, cell-based, Homo sapiens; conditions: sk-mel-2
MDA-MB-435 = assay: In vitro antitumor activity against breast MDA-MB-435 tumor cell lines; type: functional, cell-based, Homo sapiens; conditions: mda-mb-435
A549 = assay: In vitro antitumor activity against NSCL A549/ATCC tumor cell lines; type: functional, cell-based, Homo sapiens; conditions: a549
MDA-N = assay: In vitro antitumor activity against breast MDA-N tumor cell lines; type: functional, cell-based, Homo sapiens; conditions: mda-n

| Structure (SMILES) | IC50 (HL-60) [nM] | IC50 (CCRF-CEM) [nM] | IC50 (HCT-15) [nM] | IC50 (786-0) [nM] | IC50 (MCF7) [nM] | IC50 (COLO 205) [nM] | IC50 (UACC-62) [nM] | IC50 (NCI-H522) [nM] | Concentration (Homo sapiens) [µg/mL] | IC50 (MOLT-4) [nM] | IC50 (A498) [nM] | IC50 (RXF 393) [nM] | IC50 (NCI-H226) [nM] | IC50 (HCT-116) [nM] | IC50 (M14) [nM] | IC50 (SK-MEL-2) [nM] | IC50 (MDA-MB-435) [nM] | IC50 (A549) [nM] | IC50 (MDA-N) [nM] |
| --- | --- | --- | --- | --- | --- | --- | --- | --- | --- | --- | --- | --- | --- | --- | --- | --- | --- | --- | --- |
| CC1=C[C@H]2O[C@@H]3[C@H](O)[C@H]4OC(=O)/C=C\C=C\[C@H]([C@@H](C)O)OCC/C(C)=C/C(=O)OC[C@@]2(CC1)[C@]4(C)[C@]31CO1 | 10 | > 10000 | > 10000 | 59 | > 10000 | > 10000 | 9 | > 10000 | 0.14 | > 10000 | 9 | 57 | 7 | < 1 | < 1 | > 10000 | 4 |  |  |
| CC1=C[C@H]2O[C@@H]3C[C@H]4OC(=O)/C=C\C=C\[C@H]([C@H](C)O)OCC/C(C)=C/C(=O)OC[C@@]2(CC1)[C@]4(C)[C@]31CO1 |  |  |  |  |  |  |  |  | 8.6 |  |  |  |  |  |  |  |  |  |  |
| CC(=O)OC(C)[C@@H](O)/C=C/C=C\C(=O)O[C@@H]1CC2O[C@@H]3C=C(C)CC[C@]3(COC(=O)/C=C(\C)CCO)[C@]1(C)[C@]21CO1 (stereo partly drawn) [13`-ACETYLTRICHOVERRIN B] | > 10000 | > 10000 | > 10000 | > 10000 | > 10000 | 612 | 9560 | 1210 | 31 | > 10000 | 2380 | > 10000 | 4870 | > 10000 | 9000 | > 10000 | 2260 | 9770 | 5080 |
| CC1=C[C@H]2O[C@@H]3C[C@H]4OC(=O)/C=C\C=C\[C@H]([C@H](C)O)OCC[C@@H](C)[C@H](O)C(=O)OC[C@@]2(CC1)[C@]4(C)[C@]31CO1 [(6'R,13'S) ISORORIDIN A] | > 10000 | > 10000 | > 10000 | > 10000 | > 10000 | 8 | 2 | 95 | 0.9 | > 10000 | 6 | 10 |  | > 10000 | 10 | > 10000 | 31 | > 10000 | 8 |
| CC1=C[C@H]2O[C@@H]3C[C@H]4OC(=O)/C=C\C=C\[C@H]([C@@H](C)O)OCC[C@@H](C)[C@H](O)C(=O)OC[C@@]2(CC1)[C@]4(C)[C@]31CO1 [RORIDIN A] | > 10000 | > 10000 | > 10000 | 40 | > 10000 | 3 | 5 | < 1 | 0.78 | > 10000 | 316 | 2 | 3 | > 10000 | < 1 | 3 | 6 | > 10000 | 3 |
| CC1=C[C@H]2O[C@@H]3[C@H](O)[C@H]4OC(=O)/C=C\C=C\[C@H]([C@H](C)O)OCC/C(C)=C/C(=O)OC[C@@]2(CC1)[C@]4(C)[C@]31CO1 [RORIDIN L] | > 10000 | > 10000 | > 10000 |  | > 10000 | 13 | 18 | 21 | 1.3 | > 10000 | 19 | > 10000 | 91 | > 10000 | 24 | 24 | 20 | > 10000 | 21 |
| CC1=C[C@H]2O[C@@H]3[C@H](O)[C@H]4OC(=O)/C=C\C=C\[C@@H]5O[C@H](C/C(C)=C/C(=O)OC[C@@]2(CC1)[C@]4(C)[C@]31CO1)O[C@H]5C [RORIDIN M] | > 10000 | > 10000 | 483 | > 10000 | > 10000 |  | 409 | 26 | 41 | > 10000 | 583 | 2180 | 157 | 75 | 75 | 260 | 137 | > 10000 | 83 |
| CC1=C[C@H]2OC3C[C@@H](OC(=O)/C=C\C=C\[C@H](O)[C@H](C)O)[C@](C)([C@@]2(COC(=O)/C=C(\C)CCO)CC1)[C@]31CO1 [TRICHOVERRIN A] | > 10000 | > 10000 | > 10000 | > 10000 | > 10000 | 1310 | > 10000 | 936 | 163 | > 10000 | 6960 | > 10000 | 8410 | > 10000 | 7870 | 7540 | 2700 | 5440 | 7780 |
| CC1=C[C@H]2OC3C[C@@H](OC(=O)/C=C\C=C\[C@H](O)[C@@H](C)O)[C@](C)([C@@]2(COC(=O)/C=C(\C)CCO)CC1)[C@]31CO1 [TRICHOVERRIN B] | > 10000 | > 10000 | > 10000 | > 10000 | > 10000 | 4020 | > 10000 | 904 | 175 | > 10000 | 8160 | > 10000 | 6930 | > 10000 | 7100 | 8910 | 5490 | 6210 | > 10000 |
| CC1=C[C@H]2O[C@@H]3C[C@H]4OC(=O)/C=C\C=C\C(=O)OCC[C@@H](C)[C@H](O)C(=O)OC[C@@]2(CC1)[C@]4(C)[C@]31CO1 [VERRUCARIN A] | > 10000 | > 10000 | 8100 |  | 1200 | < 1 | 5 | < 1 | 0.78 | > 10000 | 3 | > 10000 | 4 | > 10000 | < 1 | 8 | 4 | > 10000 | 82 |
| CC1=C[C@H]2O[C@@H]3[C@H](O)[C@H]4OC(=O)/C=C\C=C\C(=O)OCC/C(C)=C/C(=O)OC[C@@]2(CC1)[C@]4(C)[C@]31CO1 [VERRUCARRIN M] | > 10000 | > 10000 | 73 | > 10000 | > 10000 | 7 | 57 | < 1 | 30 | > 10000 | 53 | 84 | 33 |  | 8 | 37 | 14 |  | 14 |

Reference: ChEMBL document CHEMBL1145117, “Structures and cytotoxic properties of trichoverroids and their macrolide analogues produced by saltwater culture of Myrothecium verrucaria” (J Med Chem, 2003)
